From ChEMBL document CHEMBL1687785, “ampG gene of Pseudomonas aeruginosa and its role in β-lactamase expression” (2010)
Converted amounts (≈) assume the structure as drawn.

Key:
Type in all cases: functional
Escherichia coli [1] = assay: Antimicrobial activity against kanamycin resistant Escherichia coli SNO301-1 harboring pEC1C carrying ampC, ampR from Enterobacter cloacae after 16 to 20 hrs by broth microdilution method
Outline: (§1)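 CLSI broth microdilution: serial 2-fold β-lactam dilutions in Mueller-Hinton broth, inoculum about 10^4 cells from starter cultures at OD600 0.5; MIC read as lowest concentration preventing growth after 16 to 20 h at 37°C; triplicate determinations.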

Escherichia coli [2] = assay: Antimicrobial activity against gentamycin resistant Escherichia coli SNO301-1 harboring pEC1C carrying ampC, ampR from Enterobacter cloacae after 16 to 20 hrs by broth microdilution method; outline: as §1
Pseudomonas aeruginosa [3] = assay: Antimicrobial activity against ampGh1 deficient Pseudomonas aeruginosa PAO1 after 16 to 20 hrs by broth microdilution method
Outline: (§2)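 CLSI broth microdilution in Mueller-Hinton broth, serial 2-fold antibiotic dilutions. Inoculum about 10^4 cells per well, taken from starter cultures grown to OD600 0.5. MIC was the lowest antibiotic concentration preventing growth after 16 to 20 h at 37°C. Each MIC was determined in triplicate.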

Pseudomonas aeruginosa [4] = assay: Antimicrobial activity against ampG deficient Pseudomonas aeruginosa PAK after 16 to 20 hrs by broth microdilution method; outline: as §2
Pseudomonas aeruginosa [5] = assay: Antimicrobial activity against ampGh1 deficient Pseudomonas aeruginosa PAK after 16 to 20 hrs by broth microdilution method; outline: as §2
Pseudomonas aeruginosa [6] = assay: Antimicrobial activity against ampG deficient Pseudomonas aeruginosa PAO1 harboring pZY0908 conferring resistance to gentamycin after 16 to 20 hrs by broth microdilution method; outline: as §2
Pseudomonas aeruginosa [7] = assay: Antimicrobial activity against ampG deficient Pseudomonas aeruginosa PAK harboring pUCP24 conferring resistance to gentamycin after 16 to 20 hrs by broth microdilution method; outline: as §2
Pseudomonas aeruginosa [8] = assay: Antimicrobial activity against ampG deficient Pseudomonas aeruginosa PAK harboring pZY0901 conferring resistance to gentamycin after 16 to 20 hrs by broth microdilution method; outline: as §2
Pseudomonas aeruginosa [9] = assay: Antimicrobial activity against ampD, ampDh2, ampDh3 and ampG deficient Pseudomonas aeruginosa PAO1 harboring pUCP24 conferring resistance to gentamycin after 16 to 20 hrs by broth microdilution method; outline: as §2
Pseudomonas aeruginosa [10] = assay: Antimicrobial activity against ampD, ampDh2, ampDh3 and ampG deficient Pseudomonas aeruginosa PAO1 after 16 to 20 hrs by broth microdilution method; outline: as §2
Pseudomonas aeruginosa [11] = assay: Antimicrobial activity against ampD, ampDh2, ampDh3 deficient Pseudomonas aeruginosa PAO1 after 16 to 20 hrs by broth microdilution method in presence of 120 uM carbonyl cyanide m-chlorophenyl-hydrazone
Outline: (§3)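 CLSI broth microdilution in Mueller-Hinton broth with serial antibiotic dilutions. CCCP was added from a 10 mM DMSO stock to 120 μM final, then the bacterial culture was added as inoculum (about 10^4 cells from OD600 0.5 starter cultures). MIC was the lowest concentration preventing growth after 16 to 20 h at 37°C, run in triplicate.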

Pseudomonas aeruginosa [12] = assay: Antimicrobial activity against ampGh1 deficient Pseudomonas aeruginosa PAO1 after 16 to 20 hrs by broth microdilution method in presence of 120 uM carbonyl cyanide m-chlorophenyl-hydrazone
Outline: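 Serial 2-fold dilutions of β-lactam in Mueller-Hinton broth with CCCP added from a 10 mM DMSO stock to 120 μM final; inoculum about 10^4 cells from cultures grown to OD600 0.5; MIC taken as lowest concentration preventing growth after 16 to 20 h at 37°C; triplicate.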

Pseudomonas aeruginosa [13] = assay: Antimicrobial activity against ampG deficient Pseudomonas aeruginosa PAO1 harboring pZY0901 conferring resistance to gentamycin after 16 to 20 hrs by broth microdilution method in presence of 120 uM carbonyl cyanide m-chlorophenyl-hydrazone; outline: as §3
Pseudomonas aeruginosa [14] = assay: Antimicrobial activity against ampG deficient Pseudomonas aeruginosa PAK after 16 to 20 hrs by broth microdilution method in presence of 120 uM carbonyl cyanide m-chlorophenyl-hydrazone; outline: as §3
Pseudomonas aeruginosa [15] = assay: Antimicrobial activity against ampG, ampGh1 deficient Pseudomonas aeruginosa PAK after 16 to 20 hrs by broth microdilution method in presence of 120 uM carbonyl cyanide m-chlorophenyl-hydrazone; outline: as §3
Pseudomonas aeruginosa [16] = assay: Antimicrobial activity against ampG deficient Pseudomonas aeruginosa PAK harboring pUCP24 conferring resistance to gentamycin after 16 to 20 hrs by broth microdilution method in presence of 120 uM carbonyl cyanide m-chlorophenyl-hydrazone; outline: as §3
Pseudomonas aeruginosa [17] = assay: Antimicrobial activity against ampG deficient Pseudomonas aeruginosa PAK harboring pZY0901 conferring resistance to gentamycin after 16 to 20 hrs by broth microdilution method in presence of 120 uM carbonyl cyanide m-chlorophenyl-hydrazone; outline: as §3
Pseudomonas aeruginosa [18] = assay: Antimicrobial activity against ampD, ampDh2, ampDh3 and ampGh1 deficient Pseudomonas aeruginosa PAO1 after 16 to 20 hrs by broth microdilution method in presence of 120 uM carbonyl cyanide m-chlorophenyl-hydrazone; outline: as §3
Pseudomonas aeruginosa [19] = assay: Antimicrobial activity against Pseudomonas aeruginosa isolate 2 obtained from cystic fibrosis patients after 16 to 20 hrs by broth microdilution method; outline: as §2
Pseudomonas aeruginosa [20] = assay: Antimicrobial activity against Pseudomonas aeruginosa isolate 5 obtained from cystic fibrosis patients after 16 to 20 hrs by broth microdilution method in presence of 120 uM carbonyl cyanide m-chlorophenyl-hydrazone; outline: as §3
Pseudomonas aeruginosa [21] = assay: Antimicrobial activity against Pseudomonas aeruginosa isolate 6 obtained from cystic fibrosis patients after 16 to 20 hrs by broth microdilution method; outline: as §2
Pseudomonas aeruginosa [22] = assay: Antimicrobial activity against Pseudomonas aeruginosa isolate 7 obtained from cystic fibrosis patients after 16 to 20 hrs by broth microdilution method in presence of 120 uM carbonyl cyanide m-chlorophenyl-hydrazone; outline: as §3
Pseudomonas aeruginosa [23] = assay: Antimicrobial activity against Pseudomonas aeruginosa isolate 8 obtained from cystic fibrosis patients after 16 to 20 hrs by broth microdilution method in presence of 120 uM carbonyl cyanide m-chlorophenyl-hydrazone; outline: as §3
Pseudomonas aeruginosa [24] = assay: Antimicrobial activity against Pseudomonas aeruginosa isolate 10 obtained from cystic fibrosis patients after 16 to 20 hrs by broth microdilution method
Outline: (§4)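 CLSI broth microdilution: 2-fold serial antibiotic dilutions in Mueller-Hinton broth, inoculated with about 10^4 cells per 100 μl from starter cultures grown to OD600 0.5. MIC is the lowest concentration preventing growth after 16-20 h at 37°C. Triplicate.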

Pseudomonas aeruginosa [25] = assay: Antimicrobial activity against Pseudomonas aeruginosa isolate 11 obtained from cystic fibrosis patients after 16 to 20 hrs by broth microdilution method; outline: as §4
Pseudomonas aeruginosa [26] = assay: Antimicrobial activity against Pseudomonas aeruginosa isolate 12 obtained from cystic fibrosis patients after 16 to 20 hrs by broth microdilution method; outline: as §4
Pseudomonas aeruginosa [27] = assay: Antimicrobial activity against Pseudomonas aeruginosa isolate 15 obtained from cystic fibrosis patients after 16 to 20 hrs by broth microdilution method in presence of 120 uM carbonyl cyanide m-chlorophenyl-hydrazone
Outline: (§5)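 CLSI broth microdilution in Mueller-Hinton broth with CCCP added from a 10 mM DMSO stock to 120 μM final, alongside 2-fold serial antibiotic dilutions. Inoculum from starter cultures grown to OD600 0.5. MIC is the lowest concentration preventing growth after 16-20 h at 37°C. Triplicate.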

Pseudomonas aeruginosa [28] = assay: Antimicrobial activity against Pseudomonas aeruginosa isolate 16 obtained from cystic fibrosis patients after 16 to 20 hrs by broth microdilution method in presence of 120 uM carbonyl cyanide m-chlorophenyl-hydrazone; outline: as §5
Pseudomonas aeruginosa [29] = assay: Antimicrobial activity against Pseudomonas aeruginosa isolate 17 obtained from cystic fibrosis patients after 16 to 20 hrs by broth microdilution method in presence of 120 uM carbonyl cyanide m-chlorophenyl-hydrazone; outline: as §3
Pseudomonas aeruginosa [30] = assay: Antimicrobial activity against Pseudomonas aeruginosa isolate 18 obtained from cystic fibrosis patients after 16 to 20 hrs by broth microdilution method; outline: as §2

CC1(C)S[C@@H]2[C@H](NC(=O)[C@H](N)c3ccccc3)C(=O)N2[C@H]1C(=O)O [AMPICILLIN]
MIC (Escherichia coli [1]): 1020 mg/L (≈ 2930 µM) | MIC (Escherichia coli [2]): 1020 mg/L (≈ 2930 µM) | MIC (Pseudomonas aeruginosa [3]): 256 mg/L (≈ 733 µM) | MIC (Pseudomonas aeruginosa [4]): 32 mg/L (≈ 91.6 µM) | MIC (Pseudomonas aeruginosa [5]): 512 mg/L (≈ 1470 µM) | MIC (Pseudomonas aeruginosa [6]): 32 mg/L (≈ 91.6 µM) | MIC (Pseudomonas aeruginosa [7]): 32 mg/L (≈ 91.6 µM) | MIC (Pseudomonas aeruginosa [8]): 512 mg/L (≈ 1470 µM) | MIC (Pseudomonas aeruginosa [9]): 16 mg/L (≈ 45.8 µM) | MIC (Pseudomonas aeruginosa [10]): 16 mg/L (≈ 45.8 µM) | MIC (Pseudomonas aeruginosa [11]): 64 mg/L | MIC (Pseudomonas aeruginosa [12]): 256 mg/L | MIC (Pseudomonas aeruginosa [13]): 512 mg/L | MIC (Pseudomonas aeruginosa [14]): 32 mg/L | MIC (Pseudomonas aeruginosa [15]): 32 mg/L | MIC (Pseudomonas aeruginosa [16]): 32 mg/L | MIC (Pseudomonas aeruginosa [17]): 32 mg/L | MIC (Pseudomonas aeruginosa [18]): 64 mg/L | MIC (Pseudomonas aeruginosa [19]): 256 mg/L (≈ 733 µM) | MIC (Pseudomonas aeruginosa [20]): 512 mg/L | MIC (Pseudomonas aeruginosa [21]): > 1020 mg/L | MIC (Pseudomonas aeruginosa [22]): 8 mg/L | MIC (Pseudomonas aeruginosa [23]): 8 mg/L | MIC (Pseudomonas aeruginosa [24]): > 1020 mg/L | MIC (Pseudomonas aeruginosa [25]): 512 mg/L (≈ 1470 µM) | MIC (Pseudomonas aeruginosa [26]): > 1020 mg/L | MIC (Pseudomonas aeruginosa [27]): 8 mg/L | MIC (Pseudomonas aeruginosa [28]): 8 mg/L | MIC (Pseudomonas aeruginosa [29]): 8 mg/L | MIC (Pseudomonas aeruginosa [30]): 256 mg/L (≈ 733 µM)
